Measured values reported in ChEMBL document CHEMBL4513216, “Probing the Open Global Health Chemical Diversity Library for Multistage-Active Starting Points for Next-Generation Antimalarials” (ACS Infect Dis, 2020).

Assay: Toxicity liver stage against HepG2, at 10uM
Assay type: cell-based
Design: test concentration 10 uM, cell line HepG2-A16-CD81EGFP
Conditions: human, HepG2-A16-CD81EGFP cells; read-out: INHIBITION
How it was run: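 Uninfected HepG2-A16-CD81EGFP cells, 3 × 10^3 per well, 1536-well, plated on prespotted compound at 10 μM final, parasite-free screening media added to match infected plates; puromycin 10 μM positive, DMSO 0.5% negative; run in parallel with 48 h PbLuc assay at 37 °C, 5% CO2; viability by CellTiter-Glo luminescence, normalized to controls.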

Structure (SMILES) | cytotoxicity at 10 µM [%]
Cc1ccc(CN2Cc3ccnn3CC(COCc3cccnc3)C2)o1 (configuration not stated) | -143
O=C(CC1=CSC2=NCCN12)N1CCCC(CCc2cccc(F)c2)C1 (configuration not stated) | 5.21
CN1CCCc2cc(CNC(=O)c3cccnc3O)ccc21 | -1.68
N#Cc1c(Cl)nsc1NCc1ccc(N2CCC(CO)CC2)cc1 | -4.73
Cc1cc(CNC2CCc3nc(C(C)C)nn3C2)on1 (configuration not stated) | 7.61
COc1ccc2nnc(CCCC(=O)NCc3cccn3C)n2n1 | 3.85
Cc1noc(C)c1C(=O)NCCc1cccs1 | 12
CC(C)N(CC(N)=O)Cc1csc(COc2ccc(F)cc2)n1 | 33.9
COCc1cn(C2CCN(C(=O)Cc3ccsc3)CC2)nn1 | -4.2
CS(=O)(=O)c1cn[nH]c1C1CCCCN1C(=O)Cc1cccnc1 (configuration not stated) | -30.7
CC(C)c1cc(NC(=O)CN2CCc3ccccc3C2)on1 | -4.89
CCCN1CCC(c2cc(CCOc3ccc(C(F)(F)F)cc3)[nH]n2)C1 (configuration not stated) | -3.58
O=C(O)c1cccnc1N1CCN(Cc2ccc(F)cc2)C(CCO)C1 (configuration not stated) | 12.3
COc1ncc(C2(O)CCN(Cc3cccs3)CC2)c(OC)n1 | 1.9
O=C(NCc1cn2c(n1)CN(Cc1nccs1)CC2)C1CCC1 | 4.61
Cc1sc2ncc(-c3ccnc(NC4CCN(C)CC4)n3)c(=O)n2c1C | -7.75
Cc1cc(COc2ccc(OC3CCCCNC3=O)cc2)on1 (configuration not stated) | 13.4
O=C(c1cccnc1)N1C[C@H]2CN(Cc3cccc(F)c3)C(=O)[C@H]2C1 | -78.9
CS(=O)(=O)CCC(=O)NC1(c2cccc(C(F)(F)F)c2)CCC1 | -40.1
Cc1cccc(Cl)c1NC(=O)Cn1cc(C(=O)O)ccc1=O | -1.35
CCN(CC)C(=O)CNC(=O)c1ccc(-c2ccsc2)nc1C | 22.9
COc1ccnc(N2CCN(C(=O)Cc3csc(C)n3)CC2)n1 | -15.6
Cc1c(C(=O)NCC2CCCO2)nnn1-c1cccc2c1CCN(C)C2 (configuration not stated) | 1.96

Structure (SMILES) | cytotoxicity at 10 µM [%]
Cc1oc(-c2ccco2)nc1CC(=O)N1CCN(CC(C)O)CC1 (configuration not stated) | -11.4
NC(=O)Nc1cccc(C(=O)N(Cc2ccncc2)C2CC2)c1 | -2.34
CSc1nc(N)c2c(n1)N=C1COC(=O)C1C2c1cccc(O)c1 (configuration not stated) | 32.8
c1cncc(Cc2nnc3n2CCN(CC2CCCNC2)CC3)c1 (configuration not stated) | 2.1
Oc1cccc(-c2cc(C3CCN(Cc4cncnc4)C3)ccn2)c1 (configuration not stated) | 5.06
Cn1ccc(NC(=O)CN2C[C@@H]3CC[C@H]2CN(S(C)(=O)=O)C3)n1 | -14.2
Cc1nonc1N1CCN(Cc2nc(CC3CC3)no2)CC1 | 9.34
Cc1nn(C)c2cn(C(C)C(=O)NCc3cccc(F)c3)nc12 (configuration not stated) | 6.61
CCNc1ccnc(N2CCCC(CCOC)(C(=O)O)C2)n1 (configuration not stated) | 2.84
Cc1cccnc1CN1CCOC(Cc2cccc3ccccc23)C1 (configuration not stated) | -2.43
COc1ccc(C(=O)N2C[C@@H](CN3CCCCC3)[C@@H](CO)C2)cc1Cl | -0.703
Cc1nccc(-c2cccc(NCC(=O)N3CCOC(C)C3)c2)n1 (configuration not stated) | -0.776
CCn1nc(C)cc1C(=O)NCc1nc(C)no1 | 0.304
COC1C[C@@H]2CN(C(=O)c3cc4cccc(F)c4[nH]3)C[C@@H]2C1 (some centres not stated) | 1.51
Cc1cc(C(=O)N2CCCC2c2nc(C)cc(O)n2)on1 (configuration not stated) | -15.2
CCCN1CCC(N2CCC(Cn3cc(CC(C)O)nn3)CC2)CC1 (configuration not stated) | -1.89
O=C(c1c[nH]nn1)N1CCN(C(c2ccccc2)C(F)(F)F)CC1 (configuration not stated) | 8.92
CN(C)CCNC(=O)[C@H]1C[C@H]2CN(C(=O)NCc3ccccc3)C[C@@H]1O2 | 1.96
CCN(Cc1ccoc1)C(C(N)=O)c1ccc(Br)cc1 (configuration not stated) | -5.5
COC(=O)c1ccc(C(=O)NCc2ccco2)nc1 | -3.73
Cc1ccccc1OCCC(=O)N(C)Cc1c(C)noc1C | -8.73
CC(C)c1nn(C)c(N2CCOCC2)c1CNCCC(=O)N(C)C | -16.5
COC(=O)c1cc(C(=O)N2CCC(OC)CC2)n(-c2ccccc2)n1 | -15.1

Structure (SMILES) | cytotoxicity at 10 µM [%]
C=c1ncsc1=C1NN=C(C2CCCN2C(=O)CCn2cccn2)O1 (configuration not stated) | 2.29
CCCNC(=O)c1ccc2c(c1)C(=O)N(CC(C)C)C2=O | -10.2
CCN1CC2(CCOCC2)c2cc(NS(=O)(=O)CC)ccc21 | -104
CCC(CC)NCC(c1ccccn1)N1CCOCC1 (configuration not stated) | -44.8
Cc1cc(C)cc(OCCN(C)C2CCOC2=O)c1 (configuration not stated) | -143
CCNC(=O)[C@@H]1C[C@@H](NC(=O)c2cccnc2O)CN1Cc1ccsc1 | -5.39
Cc1cc(C(F)(F)F)nn1CC(C)C(=O)NC(C)C (configuration not stated) | 10
CN1CCCC1c1nnc2n1CCN(S(=O)(=O)c1ccccc1Cl)CC2 (configuration not stated) | 4.94
CCc1ccc(CN2CCN(C)c3ncccc3C2)o1 | 3.78
CCOc1ccccc1CSc1nnc(CC2CCS(=O)(=O)C2)n1C (configuration not stated) | 10.7
Cc1nn(C)c(Cl)c1CNCc1ccc(OCC(N)=O)cc1 | 1.08
CCNC(=O)C1CCCN(Cn2nc(C(C)(C)C)ccc2=O)C1 (configuration not stated) | 10.1
CCC(C)(C)NCc1nc(C(C)(C)NC(=O)OC(C)(C)C)no1 | 2.35
CC(C)COc1cncc(N2CCCC(CC(N)=O)C2)n1 (configuration not stated) | -1.67
COc1ccc(-c2nc(CN3CCOCS3(=O)=O)c(C)o2)cc1 | -0.0714
CC(C)(C)c1n[nH]cc1CNC1CCC(O)CC1 (configuration not stated) | 2.33
CCN(Cc1cccnc1)C1CCN(c2ccccc2)C1=O (configuration not stated) | -0.483
N#Cc1ccc(S(=O)(=O)NC(=O)c2ccc3c(c2)COC3)cc1 | 1.39
CCCSCC(=O)NS(=O)(=O)c1ccc2c(c1)OCCO2 | -9.78
Cc1cc(C)c(CNC(=O)N2CCN(c3nccs3)CC2)c(=O)[nH]1 | -20.9
CC1=N[C@@]2(CC[C@@H]3CN(CC(C)C)C[C@@H]32)C(=O)N1C | 3.5
COc1ccc(OCCN2CCOCS2(=O)=O)cc1 | 2.6
CCC[C@H]1CN(S(=O)(=O)N(C)Cc2ccccc2)C[C@@H]1N | -138

Structure (SMILES) | cytotoxicity at 10 µM [%]
CC(C)(C)OC(=O)NCC1CCN(C(=O)c2ccccc2O)C1 (configuration not stated) | -3.73
OC1CCN(CCCNc2nccc(C3CCCC3)n2)CC1 | -1.81
COc1ccc(C)cc1C(C(=O)O)N1CCN(Cc2ccccn2)CC1 (configuration not stated) | 4.4
COc1ccccc1OCC(=O)NCc1ncc(C)c(OC)c1C | -6.63
Cn1cc(CN2CCCC(Cn3cc(CCCO)nn3)C2)cn1 (configuration not stated) | -3.51
CN1CCN(C(=O)N2C[C@@H]3CC[C@H]2CN(Cc2ccccc2)C3)CC1 | -7.71
CC(C)CC1SCC(=O)Nc2c1cnn2-c1ccccc1F (configuration not stated) | -8.62
CNC(=O)C1Cc2ccccc2CN1CCCc1ccccc1 (configuration not stated) | 4.23
NC(=O)C(CNC(=O)COCC(F)(F)F)Cc1ccc(F)cc1 (configuration not stated) | -5.36
Cc1ccc(NC(=O)N2CCN(Cc3noc(C4CC4)n3)CC2)cc1 | 4.88
Nc1cc(C(=O)N2CCCC3(C=Cc4ccccc4O3)CC2)ccn1 (configuration not stated) | 13.7
Cc1ccc(CN(CCN(C)C)Cc2ncc[nH]2)s1 | -10.5
CSc1ccc(CNC(c2ccccc2)c2nccn2C)cc1 (configuration not stated) | 2.39
CC(NC(=O)NC1CCN(Cc2ccccn2)CC1)c1nncn1C (configuration not stated) | 0.335
COC(=O)CCCn1ccnc1-c1ccc(OC)c(F)c1F | -2.8
COc1ncccc1NC(=O)c1cccc(C)n1 | 2.3
CC(C)N(CC(N)=O)Cc1cccc(C(F)(F)F)c1 | 0.292
CS(=O)(=O)NCC1CCCN(c2ccc(C#N)cn2)C1 (configuration not stated) | -11.1
CCN1CCN(C2CCN(CCOc3ccc(F)cc3)CC2)C1=O | -5.38
O=C(NCc1nn(-c2ccccc2)c2c1CCC2)NCC1COCCO1 (configuration not stated) | -3.39
Cc1nc(C)n(CC2CCCN2Cc2cccc3c2OCCO3)n1 (configuration not stated) | -3.33
Cc1noc(C)c1C(=O)N1CCC(c2[nH]ncc2S(C)(=O)=O)C1 (configuration not stated) | -9.83
Cn1c(SCc2noc(-c3ccsc3)n2)nnc1C1CCS(=O)(=O)C1 (configuration not stated) | 3.39

Structure (SMILES) | cytotoxicity at 10 µM [%]
CN(C)CCN1CCC2(CC1)CN(c1cccnc1)C(=O)CO2 | 1.7
Cc1n[nH]c(C)c1C1COCCN1C(=O)c1cc(Cl)c[nH]1 (configuration not stated) | -4.12
CC1CCc2nc(O)c(C(=O)NCc3ccncc3)cc2C1 (configuration not stated) | -1.37
CC(C)(Oc1ccc(F)cc1)C(=O)NCc1ccco1 | -9.19
CNc1ccccc1C(=O)N(C)CCc1ccccc1 | -1.76
O=C(CC1CCN(c2cccnn2)CC1)NC1CCOCC1 | 0.671
O=C(CCN1CCc2cncnc2C1)N1CCc2sccc2C1 | 2.37
CN(C)S(=O)(=O)N(Cc1cscn1)c1ccccc1 | -3.91
CC(C)N(C)Cc1nnc2n1CCN(Cc1ccncc1)CC2 | -2.42
CCC1(CC)C(=O)NC(=O)N=C1Nc1ccc(C)cc1 | -6.34
CC(C)c1cccc(CSc2nnc(CN3CCCC3=O)o2)n1 | 3.59
Cn1cnc2c1CCN(CC(O)c1ccc3c(c1)OCCO3)C2 (configuration not stated) | -13.7
O=C(c1cc(C2CC2)nc2onc(-c3ccccc3)c12)N1CC(O)C1 | -50.5
CC(C)NC(=O)[C@@H]1C[C@@H](N)CN1C(=O)c1cc2c([nH]c1=O)CCCC2 | -0.869
CN(C)c1ccc(CN(CC2CCCO2)C(=O)c2csnn2)cc1 (configuration not stated) | -1.59
COCCCNC(=O)CN(C)C(=O)c1cc2cc(C)ccc2nc1C | -10.2
C=C(C)CNc1nc(CS(=O)(=O)c2ccccc2)cs1 | -8.37
O=C(CCc1nc(Cl)n[nH]1)NC1CCCN(C2Cc3ccccc3C2)C1 (configuration not stated) | -18.9
Cn1ccnc1CN1CCC2(CC1)CN(Cc1cccnc1)C(=O)CO2 | 4
O=C(O)c1ccn(-c2ccccc2NS(=O)(=O)c2ccccc2)n1 | 23
